The source of these data is ChEMBL document CHEMBL1165893, “Synthesis, anticancer and antioxidant activities of 7-methoxyisoflavanone and 2,3-diarylchromanones” (Eur J Med Chem, 2010).

Each structure is given as a SMILES string. Calls of active or inactive are those of the source. No cut-off for these calls is given here. Where only a bound is given, the exact number is not on record here.

Data set [1] can be described thus: Cytotoxicity against human PBMC cells after 5 days by MTT assay. The class given is cell-based. The method, boiled down: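 Cells seeded at 3 × 10^5 cells/mL in 96-well plates and kept at 37 °C in humidified 5% CO2 with test compound for 5 days. PBMC came from healthy donors. Viability read by MTT; CC50 calculated. Mean ± SD of three independent experiments, Student t-test.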
In general terms: Tetrazolium dyes change colour on reduction, which living cells bring about.

For data set [2], the system named is HL-60. Put plainly: Induction of apoptosis in human HL60 cells assessed as fragmentation of DNA after 48 hrs by electrophoresis. The class given is functional, cell-based. Summed up: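 HL60 cells exposed to test compound alongside untreated control. After 48 h, DNA extracted, run on 0.8% agarose gel with ethidium bromide, and fragmentation pattern imaged.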

A short description of data set [3]: Antioxidant activity assessed as free radical scavenging activity by lipid peroxidation assay. In kind it is functional. Summed up: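 Lipid peroxidation system initiated with 400 mM FeCl3 and 200 mM L-ascorbic acid (stock levels as printed). Test compound added at several concentrations; control without compound. Incubated 37 °C, 60 min. Stopped with 0.25 N HCl / 1.5% TCA / 0.375% thiobarbituric acid, boiled 15 min, cooled, centrifuged. Absorbance read at 532 nm; percent inhibition versus control used to derive EC50.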

Data set [4] has as its system HL-60. Put plainly: Cytotoxicity against human HL60 cells after 5 days by MTT assay. To be noted: HL-60, 120 h. In kind it is functional.
Data set [5] concerns HL-60. Put plainly: Induction of apoptosis in human HL60 cells after 48 hrs using annexin V-propidium iodide staining by FACS analysis. In kind it is functional, cell-based. The method, boiled down: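 HL60 cells incubated with test compound at a concentration set from its CC50. Stained with FITC-Annexin V and analysed by flow cytometry, with treated-cell fluorescence compared against control cells.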
(Flow cytometry measures light scatter and fluorescence of single cells or particles in a stream.)

What is called CC50 is the concentration that lowers cell viability or growth by half. Lower therefore signals greater toxicity to the cells. What is called EC50 is the midpoint of the concentration-response curve. Regarding `COc1ccc2c(c1)OC(c1ccc([N+](=O)[O-])cc1)C(c1ccccc1)C2=O` (centres undefined), the CC50 at 120 h in data set [1] is 0.595 mM. The result in data set [2] was Active. Further, the EC50 in data set [3] was over 2500 µM. In data set [4], the midpoint of cytotoxicity, the CC50, lay at 73.2 µM.
In the same order, the values of `COc1ccc2c(c1)OC(c1cccc([N+](=O)[O-])c1)C(c1ccccc1)C2=O` (centres undefined) are over 2.5 mM, “Active”, 130 µM and over 2500 µM.
Compound `CCOc1ccc2c(c1)OC(c1ccc(Cl)cc1)C(c1ccccc1)C2=O` (centres undefined) gave a CC50 at 120 h in data set [1] of over 2.5 mM. In addition, the result in data set [2] was Active. Further, in data set [3], the EC50 is 578 µM. The compound further came in with a CC50 in data set [4] of 514 µM.
In data set [4], `O=c1[nH]cc(F)c(=O)[nH]1` [FLUOROURACIL] came in with a CC50 of 0.07 µM.
With `COc1ccc2c(c1)OC(c1ccc(Cl)cc1)C(c1ccccc1)C2=O` (centres undefined), in data set [1], the CC50 at 120 h was over 2.5 mM. Moreover, in data set [2], the outcome was Active. In addition, in data set [3], the EC50 was 165 µM. It took 2410 µM to reach half-maximal cytotoxicity in data set [4] (CC50).
In the same order, the values of `CCOc1ccc2c(c1)OC(c1cccc([N+](=O)[O-])c1)C(c1ccccc1)C2=O` (centres undefined) are over 2.5 mM, “Active”, 193 µM and over 2500 µM.
For `COc1ccc2cc3[n+](cc2c1OC)CCc1cc2c(cc1-3)OCO2`, the outcome in data set [5] was Active.
In data set [1], `CCOc1ccc2c(c1)OC(c1ccccc1)C(c1ccccc1)C2=O` (centres undefined) came in with a CC50 at 120 h of over 2.5 mM. In addition, the result in data set [2] was Active. Also, the EC50 in data set [3] amounted to 877 µM. Further, the CC50 in data set [4] is over 2500 µM.
Consider `O=C1O[C@H]([C@@H](O)CO)C(O)=C1O` [ASCORBIC ACID], for which the EC50 in data set [3] worked out at 754 µM.
With `COc1ccc2c(c1)OC(c1ccccc1)C(c1ccccc1)C2=O` (centres undefined), the CC50 at 120 h in data set [1] was over 2.5 mM. Also, in data set [2], the outcome was Active. In addition, the EC50 in data set [3] is 500 µM. For the same compound, in data set [4], the midpoint of cytotoxicity, the CC50, lay at 2330 µM.
Compound `CCOc1ccc2c(c1)OC(c1ccc([N+](=O)[O-])cc1)C(c1ccccc1)C2=O` (centres undefined) returned a CC50 at 120 h in data set [1] of 1.36 mM. For the same compound, in data set [2], the outcome was Active. Further, the EC50 in data set [3] is over 2500 µM. This compound showed a CC50 in data set [4] of 203 µM.
In the same order, the values of `COc1ccc2c(c1)OCC(c1ccccc1)C2=O` (centres undefined) are 0.521 mM, “Active”, 965 µM and 82.6 µM.
